Test results: ChEMBL document CHEMBL3044625, “Non-target-site-based resistance to ALS-inhibiting herbicides in six Bromus rigidus populations from Western Australian cropping fields” (Pest Manag Sci, 2012)
Calls of active or inactive are those of the source. The rule behind the calls is not given here.

How the values were obtained:
[1] = tested on: Bromus diandrus var. rigidus; assay: Herbicidal activity against ALS-inhibiting herbicide-resistant two-leaf stage Bromus diandrus var. rigidus biotype R6 seedlings exposed to compound spraying in presence of 1000 g/ha cytochrome P450 inhibitor malathion measured […]; assay type: functional
How it was run: (§1)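 Seeds were germinated on 1% water agar for 7–10 days at ambient conditions, then sprayed at the 2–3-leaf stage. Malathion at 1000 g ha−1 was sprayed 30 min before the herbicide, or omitted. Herbicide doses were 18.75–600 g ha−1. Survival and dried above-ground biomass were assessed 21 days after treatment, with two replicates. LD50 came from non-linear regression, and R/S is the ratio of resistant to susceptible LD50.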

[2] = tested on: Bromus diandrus var. rigidus; assay: Herbicidal activity against ALS-inhibiting herbicide-resistant two-leaf stage Bromus diandrus var. rigidus biotype R2 seedlings exposed to compound spraying in absence of 1000 g/ha cytochrome P450 inhibitor malathion measured […] after compound spraying; assay type: functional; how it was run: as §1
[3] = tested on: Bromus diandrus var. rigidus; assay: (§2) Resistance index, ratio of LD50 for ALS-inhibiting herbicide-resistant two-leaf stage Bromus diandrus var. rigidus biotype R1 in presence of 1000 g/ha cytochrome P450 inhibitor malathion to LD50 for ALS-inhibiting herbicide-susceptible two-leaf stage Bromus diandrus var. rigidus in presence of 1000 g/ha cytochrome P450 inhibitor malathion; assay type: functional; how it was run: as §1
[4] = tested on: Bromus diandrus var. rigidus; assay: as §2, with “R3” for “R1”; assay type: functional; how it was run: as §1
[5] = tested on: Bromus diandrus var. rigidus; assay: as §2, with “R4” for “R1”; assay type: functional; how it was run: as §1
[6] = tested on: Bromus diandrus var. rigidus; assay: as §2, with “absence” for “presence”; assay type: functional; how it was run: as §1
[7] = tested on: Bromus diandrus var. rigidus; assay: Herbicidal activity against ALS-inhibiting herbicide-resistant two-leaf stage Bromus diandrus var. rigidus biotype R2 seedlings assessed as reduction in above-ground biomass exposed to compound spraying in presence of 1000 g/ha cytochrome P450 inhibitor malathion measured […]; assay type: functional, organism-based; how it was run: as §1
[8] = tested on: Bromus diandrus var. rigidus; assay: Herbicidal activity against ALS-inhibiting herbicide-susceptible two-leaf stage Bromus diandrus var. rigidus seedlings exposed to compound spraying in absence of 1000 g/ha cytochrome P450 inhibitor malathion measured […] after compound spraying; assay type: functional; how it was run: as §1
[9] = tested on: Bromus diandrus var. rigidus; assay: Herbicidal activity against ALS-inhibiting herbicide-resistant two-leaf stage Bromus diandrus var. rigidus biotype R1 seedlings assessed as reduction in above-ground biomass exposed to compound spraying in presence of 1000 g/ha cytochrome P450 inhibitor malathion measured […]; assay type: functional, organism-based; how it was run: as §1
[10] = tested on: Bromus diandrus var. rigidus; assay: Herbicidal activity against ALS-inhibiting herbicide-resistant two-leaf stage Bromus diandrus var. rigidus biotype R5 seedlings exposed to compound spraying in presence of 1000 g/ha cytochrome P450 inhibitor malathion measured […]; assay type: functional; how it was run: as §1
[11] = tested on: Bromus diandrus var. rigidus; assay: Herbicidal activity against ALS-inhibiting herbicide-resistant two-leaf stage Bromus diandrus var. rigidus biotype R1 seedlings exposed to compound spraying in presence of 1000 g/ha cytochrome P450 inhibitor malathion measured […]; assay type: functional; how it was run: as §1
[12] = tested on: Bromus diandrus var. rigidus; assay: as §2, with “R2” for “R1”, “absence” for “presence”; assay type: functional; how it was run: as §1
[13] = tested on: Bromus diandrus var. rigidus; assay: Herbicidal activity against ALS-inhibiting herbicide-resistant two-leaf stage Bromus diandrus var. rigidus biotype R3 seedlings exposed to compound spraying in presence of 1000 g/ha cytochrome P450 inhibitor malathion measured […]; assay type: functional; how it was run: as §1
[14] = tested on: Bromus diandrus var. rigidus; assay: Herbicidal activity against ALS-inhibiting herbicide-resistant two-leaf stage Bromus diandrus var. rigidus biotype R3 seedlings assessed as reduction in above-ground biomass exposed to compound spraying in presence of 1000 g/ha cytochrome P450 inhibitor malathion measured […]; assay type: functional, organism-based; how it was run: as §1
[15] = tested on: Bromus diandrus var. rigidus; assay: as §2, with “R6” for “R1”, “absence” for “presence”; assay type: functional; how it was run: as §1
[16] = tested on: Bromus diandrus var. rigidus; assay: Herbicidal activity against ALS-inhibiting herbicide-resistant two-leaf stage Bromus diandrus var. rigidus biotype R3 seedlings exposed to compound spraying in absence of 1000 g/ha cytochrome P450 inhibitor malathion measured […]; assay type: functional; how it was run: as §1
[17] = tested on: Bromus diandrus var. rigidus; assay: as §2, with “R4” for “R1”, “absence” for “presence”; assay type: functional; how it was run: as §1
[18] = tested on: Bromus diandrus var. rigidus; assay: Herbicidal activity against ALS-inhibiting herbicide-resistant two-leaf stage Bromus diandrus var. rigidus biotype R5 seedlings assessed as reduction in above-ground biomass exposed to compound spraying in presence of 1000 g/ha cytochrome P450 inhibitor malathion measured […]; assay type: functional, organism-based; how it was run: as §1
[19] = tested on: Bromus diandrus var. rigidus; assay: as §2, with “R5” for “R1”; assay type: functional; how it was run: as §1
[20] = tested on: Bromus diandrus var. rigidus; assay: Herbicidal activity against ALS-inhibiting herbicide-resistant two-leaf stage Bromus diandrus var. rigidus biotype R6 seedlings assessed as reduction in above-ground biomass exposed to compound spraying in presence of 1000 g/ha cytochrome P450 inhibitor malathion measured […]; assay type: functional, organism-based; how it was run: as §1
[21] = tested on: Bromus diandrus var. rigidus; assay: as §2, with “R3” for “R1”, “absence” for “presence”; assay type: functional; how it was run: as §1
[22] = tested on: Bromus diandrus var. rigidus; assay: Herbicidal activity against ALS-inhibiting herbicide-resistant two-leaf stage Bromus diandrus var. rigidus biotype R6 seedlings exposed to compound spraying in absence of 1000 g/ha cytochrome P450 inhibitor malathion measured […]; assay type: functional; how it was run: as §1
[23] = tested on: Bromus diandrus var. rigidus; assay: Herbicidal activity against ALS-inhibiting herbicide-resistant two-leaf stage Bromus diandrus var. rigidus biotype R4 seedlings assessed as reduction in above-ground biomass exposed to compound spraying in presence of 1000 g/ha cytochrome P450 inhibitor malathion measured […]; assay type: functional, organism-based; how it was run: as §1
[24] = tested on: Bromus diandrus var. rigidus; assay: as §2, with “R5” for “R1”, “absence” for “presence”; assay type: functional; how it was run: as §1
[25] = tested on: Bromus diandrus var. rigidus; assay: Herbicidal activity against ALS-inhibiting herbicide-resistant two-leaf stage Bromus diandrus var. rigidus biotype R5 seedlings exposed to compound spraying in absence of 1000 g/ha cytochrome P450 inhibitor malathion measured […]; assay type: functional; how it was run: as §1
[26] = tested on: Bromus diandrus var. rigidus; assay: Herbicidal activity against ALS-inhibiting herbicide-resistant two-leaf stage Bromus diandrus var. rigidus biotype R2 seedlings exposed to compound spraying in presence of 1000 g/ha cytochrome P450 inhibitor malathion measured […]; assay type: functional; how it was run: as §1
[27] = tested on: Bromus diandrus var. rigidus; assay: Herbicidal activity against ALS-inhibiting herbicide-resistant two-leaf stage Bromus diandrus var. rigidus biotype R1 seedlings exposed to compound spraying in absence of 1000 g/ha cytochrome P450 inhibitor malathion measured […]; assay type: functional; how it was run: as §1
[28] = tested on: Bromus diandrus var. rigidus; assay: as §2, with “R2” for “R1”; assay type: functional; how it was run: as §1
[29] = tested on: Bromus diandrus var. rigidus; assay: Herbicidal activity against ALS-inhibiting herbicide-resistant two-leaf stage Bromus diandrus var. rigidus biotype R4 seedlings exposed to compound spraying in presence of 1000 g/ha cytochrome P450 inhibitor malathion measured […] after compound spraying; assay type: functional; how it was run: as §1
[30] = tested on: Bromus diandrus var. rigidus; assay: Herbicidal activity against ALS-inhibiting herbicide-susceptible two-leaf stage Bromus diandrus var. rigidus seedlings exposed to compound spraying in presence of 1000 g/ha cytochrome P450 inhibitor malathion measured […]; assay type: functional; how it was run: as §1
[31] = tested on: Bromus diandrus var. rigidus; assay: as §2, with “R6” for “R1”; assay type: functional; how it was run: as §1
[32] = tested on: Bromus diandrus var. rigidus; assay: Herbicidal activity against ALS-inhibiting herbicide-resistant two-leaf stage Bromus diandrus var. rigidus biotype R4 seedlings exposed to compound spraying in absence of 1000 g/ha cytochrome P450 inhibitor malathion measured […]; assay type: functional; how it was run: as §1
[33] = tested on: Bromus diandrus var. rigidus; assay: Herbicidal activity against ALS-inhibiting herbicide-susceptible two-leaf stage Bromus diandrus var. rigidus seedlings exposed to compound spraying measured 28 days after compound spraying; assay type: functional
How it was run: (§3)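 Seedlings germinated on 1% water agar (7–10 days, ambient) were sprayed at the 2–3-leaf stage with a sulfonylurea at 1.875–240 g ha−1, with no malathion. Percent survival was scored with three replicate treatments. LD50 came from non-linear regression, and R/S is the ratio of resistant to susceptible LD50.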

[34] = tested on: Bromus diandrus var. rigidus; assay: Herbicidal activity against ALS-inhibiting herbicide-resistant two-leaf stage Bromus diandrus var. rigidus biotype R3 seedlings exposed to compound spraying measured 28 days after compound spraying; assay type: functional; how it was run: as §3
[35] = tested on: Bromus diandrus var. rigidus; assay: Resistance index, ratio of LD50 for ALS-inhibiting herbicide-resistant two-leaf stage Bromus diandrus var. rigidus biotype R5 to ALS-inhibiting herbicide-susceptible two-leaf stage Bromus diandrus var. rigidus; assay type: functional; how it was run: as §3
[36] = tested on: Bromus diandrus var. rigidus; assay: Resistance index, ratio of LD50 for ALS-inhibiting herbicide-resistant two-leaf stage Bromus diandrus var. rigidus biotype R3 to ALS-inhibiting herbicide-susceptible two-leaf stage Bromus diandrus var. rigidus; assay type: functional; how it was run: as §3
[37] = tested on: Bromus diandrus var. rigidus; assay: Resistance index, ratio of LD50 for ALS-inhibiting herbicide-resistant two-leaf stage Bromus diandrus var. rigidus biotype R6 to ALS-inhibiting herbicide-susceptible two-leaf stage Bromus diandrus var. rigidus; assay type: functional; how it was run: as §3
[38] = tested on: Bromus diandrus var. rigidus; assay: Resistance index, ratio of LD50 for ALS-inhibiting herbicide-resistant two-leaf stage Bromus diandrus var. rigidus biotype R4 to ALS-inhibiting herbicide-susceptible two-leaf stage Bromus diandrus var. rigidus; assay type: functional; how it was run: as §3
[39] = tested on: Bromus diandrus var. rigidus; assay: Herbicidal activity against ALS-inhibiting herbicide-resistant two-leaf stage Bromus diandrus var. rigidus biotype R5 seedlings exposed to compound spraying measured 28 days after compound spraying; assay type: functional; how it was run: as §3
[40] = tested on: Bromus diandrus var. rigidus; assay: Herbicidal activity against ALS-inhibiting herbicide-resistant two-leaf stage Bromus diandrus var. rigidus biotype R6 seedlings exposed to compound spraying measured 28 days after compound spraying; assay type: functional; how it was run: as §3
[41] = tested on: Bromus diandrus var. rigidus; assay: Herbicidal activity against ALS-inhibiting herbicide-resistant two-leaf stage Bromus diandrus var. rigidus biotype R4 seedlings exposed to compound spraying measured 28 days after compound spraying; assay type: functional; how it was run: as §3
[42] = tested on: Bromus diandrus var. rigidus; assay: Resistance index, ratio of LD50 for ALS-inhibiting herbicide-resistant two-leaf stage Bromus diandrus var. rigidus biotype R1 to ALS-inhibiting herbicide-susceptible two-leaf stage Bromus diandrus var. rigidus; assay type: functional; how it was run: as §3
[43] = tested on: Bromus diandrus var. rigidus; assay: Resistance index, ratio of LD50 for ALS-inhibiting herbicide-resistant two-leaf stage Bromus diandrus var. rigidus biotype R2 to ALS-inhibiting herbicide-susceptible two-leaf stage Bromus diandrus var. rigidus; assay type: functional; how it was run: as §3
[44] = tested on: Bromus diandrus var. rigidus; assay: Herbicidal activity against ALS-inhibiting herbicide-resistant two-leaf stage Bromus diandrus var. rigidus biotype R1 seedlings exposed to compound spraying measured 28 days after compound spraying; assay type: functional; how it was run: as §3
[45] = tested on: Bromus diandrus var. rigidus; assay: Herbicidal activity against ALS-inhibiting herbicide-resistant two-leaf stage Bromus diandrus var. rigidus biotype R2 seedlings exposed to compound spraying measured 28 days after compound spraying; assay type: functional; how it was run: as §3

SMILES: CCS(=O)(=O)c1nc2ccccn2c1S(=O)(=O)NC(=O)Nc1nc(OC)cc(OC)n1 [SULFOSULFURON]
- LD50 [1]: 11 g/ha
- LD50 [2]: 166 g/ha
- Ratio [3]: 2.6
- Ratio [4]: 2.6
- Ratio [5]: 2.1
- Ratio [6]: 8.7
- Activity [7]: Active
- LD50 [8]: 21 g/ha
- Activity [9]: Active
- LD50 [10]: 12 g/ha
- LD50 [11]: 16 g/ha
- Ratio [12]: 7.9
- LD50 [13]: 16 g/ha
- Activity [14]: Active
- Ratio [15]: 6
- LD50 [16]: 173 g/ha
- Ratio [17]: 11.3
- Activity [18]: Active
- Ratio [19]: 2
- Activity [20]: Active
- Ratio [21]: 8.2
- LD50 [22]: 127 g/ha
- Activity [23]: Active
- Ratio [24]: 6.6
- LD50 [25]: 140 g/ha
- LD50 [26]: 10 g/ha
- LD50 [27]: 183 g/ha
- Ratio [28]: 1.6
- LD50 [29]: 13 g/ha
- LD50 [30]: 6 g/ha
- Ratio [31]: 1.8
- LD50 [32]: 239 g/ha

SMILES: Cc1cc(C)nc(NC(=O)NS(=O)(=O)c2ccccc2C(=O)O)n1 [SULFOMETURON]
- LD50 [33]: 10 g/ha
- LD50 [34]: 31 g/ha
- Ratio [35]: 3.8
- Ratio [36]: 3.1
- Ratio [37]: 4.1
- Ratio [38]: 3
- LD50 [39]: 38 g/ha
- LD50 [40]: 41 g/ha
- LD50 [41]: 30 g/ha
- Ratio [42]: 3
- Ratio [43]: 3.3
- LD50 [44]: 30 g/ha
- LD50 [45]: 33 g/ha
